Data taken from ChEMBL document CHEMBL1649302, “New small-molecule inhibitor class targeting human immunodeficiency virus type 1 virion maturation” (Antimicrob Agents Chemother, 2009).
The source made the active and inactive calls. The rule behind the calls is not given here.

How the values were obtained:
[1] = Therapeutic index, ratio of CC50 for human PM1 cells to EC50 for HIV1 Ba-L infected in human PM1 cells; format: cell-based; conditions: read-out: TI
How it was run: (§1)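 PM1 cells infected at MOI 0.16 for 2 h, washed, then seeded at 1 × 10⁴ cells/well on half-log compound dilutions. After 5 days, supernatant p24 antigen was quantified by ELISA kit. EC50 is the concentration halving p24 versus infected untreated cells. CC50 was measured in PM1 cells by XTT formazan at 450 nm. TI is CC50 divided by EC50.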

[2] = tested on: Human immunodeficiency virus 1; experiment: Antiviral activity HIV1 92HT596 infected in human PBMC after 7 days by scintillation counting; format: functional, organism-based; conditions: Human immunodeficiency virus 1, 92HT596, 168 h
How it was run: (§2)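 PBMCs came from buffy coats pooled from 3–4 seronegative donors, were PHA-stimulated (1.5 μg/ml, 3 days) and frozen. Thawed cells were infected 1 h at 37°C with virus input set by TCID50, then pelleted and resuspended in IL-2 (10 ng/ml). They were plated at 4 × 10⁵ cells/ml onto compounds for 7 days at 37°C. Supernatant RT activity was measured by Quan-T-RT scintillation assay.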

[3] = Therapeutic index, ratio of CC50 for human PBMC to EC50 for HIV1 92HT596 infected in human PBMC; conditions: read-out: TI
How it was run: (§3)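 Frozen PHA-stimulated (1.5 μg/ml, 3 days) buffy-coat PBMCs pooled from three or four seronegative donors. Infected with a TCID50-based virus input per 10⁶ cells for 1 h at 37°C, then pelleted and resuspended in 10 ng/ml IL-2. Plated at 4 × 10⁵ cells/ml on compound dilutions for 7 days at 37°C. Supernatant RT measured by Quan-T-RT. TI is mean CC50 divided by mean EC50.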

[4] = tested on: Human immunodeficiency virus 1; experiment: Antiviral activity against HIV1 NL4-3 infected in HEK293 cells assessed as decrease in virus production at 2 times EC90 after 72 hrs by beta-galactosidase reporter gene assay; format: functional
[5] = tested on: Human immunodeficiency virus 1; experiment: Antiviral activity HIV1 93BR029 infected in human PBMC after 7 days by scintillation counting; format: functional, organism-based; conditions: Human immunodeficiency virus 1, 93BR029, 168 h; how it was run: as §2
[6] = Therapeutic index, ratio of CC50 for human PBMC to EC50 for HIV1 93TH074 infected in human PBMC; conditions: read-out: TI; how it was run: as §3
[7] = tested on: Human immunodeficiency virus 1; experiment: Antiviral activity HIV1 92TH026 infected in human PBMC after 7 days by scintillation counting; format: functional, organism-based; conditions: Human immunodeficiency virus 1, 92TH026, 168 h
How it was run: (§4)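 Fresh PBMCs from HIV/HBV-seronegative donors were PHA-stimulated (4 μg/ml, 48–72 h) and kept with IL-2 (20 U/ml), with at least two donors pooled. Cells were seeded at 5 × 10⁴/well and infected (final MOI ≅0.1) with nine compound concentrations in triplicate wells. After 7 days, reverse transcriptase activity was measured in cell-free supernatant.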

[8] = Therapeutic index, ratio of CC50 for human PBMC to EC50 for HIV1 92US076 infected in human PBMC; conditions: read-out: TI
How it was run: (§5)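 PHA-stimulated (4 μg/ml, 48 to 72 h) PBMCs pooled from at least two seronegative donors, kept with 20 U/ml IL-2, plated at 5 × 10⁴ cells/well. Infected with clinical isolate (final MOI ≅0.1) alongside nine compound concentrations in triplicate wells, 7 days. Supernatant reverse transcriptase activity measured. TI is mean PBMC CC50 divided by mean EC50.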

[9] = tested on: Human immunodeficiency virus 1; experiment: Antiviral activity HIV1 93BR023 infected in human PBMC after 7 days by scintillation counting; format: functional, organism-based; conditions: Human immunodeficiency virus 1, 93BR023, 168 h; how it was run: as §4
[10] = tested on: Human immunodeficiency virus 1; experiment: Antiviral activity HIV1 92BR017 infected in human PBMC after 7 days by scintillation counting; format: functional, organism-based; conditions: Human immunodeficiency virus 1, 92BR017, 168 h; how it was run: as §2
[11] = Therapeutic index, ratio of CC50 for human PBMC to EC50 for HIV1 92TH014 infected in human PBMC; conditions: read-out: TI; how it was run: as §5
[12] = tested on: Human immunodeficiency virus 1; experiment: Antiviral activity HIV1 3B infected in human PBMC after 7 days by scintillation counting; format: functional, organism-based; conditions: Human immunodeficiency virus 1, 3B, 168 h; how it was run: as §2
[13] = Therapeutic index, ratio of CC50 for human PBMC to EC50 for HIV1 92BR014 infected in human PBMC; conditions: read-out: TI; how it was run: as §5
[14] = tested on: Human immunodeficiency virus 1; experiment: Antiviral activity against HIV1 NL4-3 infected in HEK293 cells assessed as inhibition of viral p24 antigen production after 72 hrs
[15] = Therapeutic index, ratio of CC50 for human PBMC to EC50 for HIV1 CMU06 infected in human PBMC; conditions: read-out: TI; how it was run: as §3
[16] = tested on: Human immunodeficiency virus 1; experiment: Antiviral activity HIV1 NL4-3 infected in human PBMC after 7 days by scintillation counting; format: functional, organism-based; conditions: Human immunodeficiency virus 1, NL4-3, 168 h; how it was run: as §2
[17] = tested on: Human immunodeficiency virus 1; experiment: Selectivity ratio of EC50 for HIV1 harboring spacer peptide A1V mutant protein infected in human HeLa cells to EC50 for wild type HIV1 infected in human HeLa cells; format: functional
How it was run: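 MT-2 cells were infected for 2 h with wild-type NL4-3 or recombinant NL4-3 carrying CA I201V or SP1 A1V. They were then cocultured with HeLa CD4 LTR/beta-Gal indicator cells in serially diluted compound. Beta-gal reporter was read after 4 days. EC50s are means ± SD of 3–6 experiments. Fold change is mutant EC50 divided by wild-type EC50.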

[18] = Therapeutic index, ratio of CC50 for human PBMC to EC50 for HIV1 NL4-3 infected in human PBMC; conditions: read-out: TI; how it was run: as §3
[19] = Therapeutic index, ratio of CC50 for human PBMC to EC50 for HIV1 92RW009 infected in human PBMC; conditions: read-out: TI; how it was run: as §3
[20] = tested on: Human immunodeficiency virus 1; experiment: Antiviral activity HIV1 92TH014 infected in human PBMC after 7 days by scintillation counting; format: functional, organism-based; conditions: Human immunodeficiency virus 1, 92TH014, 168 h; how it was run: as §4
[21] = tested on: Human immunodeficiency virus 1; experiment: Antiviral activity against HIV1 NL4-3 infected in human PM1 cells assessed as inhibition of viral p24 antigen production after 5 days; format: functional, organism-based; conditions: Human immunodeficiency virus 1, NL4-3, PM1, 120 h
How it was run: (§6)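 PM1 cells (NL4-3, Ba-L) or MT-2 cells (92HT594, 92HT599) were infected at MOI 0.16 for 2 h and washed. They were plated at 1 × 10⁴ cells/well (2 × 10⁵/ml) onto half-log compound dilutions. Supernatant p24 was quantified by ELISA at day 5. EC50 was the concentration giving a 50% decrease versus infected, compound-free cells.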

[22] = Therapeutic index, ratio of CC50 for human PBMC to EC50 for HIV1 ROJO infected in human PBMC; conditions: read-out: TI; how it was run: as §5
[23] = Therapeutic index, ratio of CC50 for human PM1 cells to EC50 for HIV1 NL4-3 infected in human PM1 cells; format: cell-based; conditions: read-out: TI; how it was run: as §1
[24] = tested on: Human immunodeficiency virus 1; experiment: Antiviral activity against HIV1 92HT599 infected in human MT2 cells assessed as inhibition of viral p24 antigen production after 5 days; format: functional, organism-based; conditions: Human immunodeficiency virus 1, 92HT599, MT2, 120 h; how it was run: as §6
[25] = tested on: Human immunodeficiency virus 1; experiment: Antiviral activity HIV1 92BR014 infected in human PBMC after 7 days by scintillation counting; format: functional, organism-based; conditions: Human immunodeficiency virus 1, 92BR014, 168 h; how it was run: as §4
[26] = tested on: Human immunodeficiency virus 1; experiment: Antiviral activity HIV1 93TH074 infected in human PBMC after 7 days by scintillation counting; format: functional, organism-based; conditions: Human immunodeficiency virus 1, 93TH074, 168 h; how it was run: as §2

Work on `CC(C)(C)c1ccc(C(Cn2cccc(C(F)(F)F)c2=O)NC2Cc3ccccc3C2)cc1` (stereo unspecified) yielded a selectivity ratio [1] of 4, an EC50 [2] of 320 nM and a selectivity ratio [3] of 53. For the same compound, the “inhibition (INH)” value [4] was 92%, the EC50 [5] was 570 nM and the selectivity ratio [6] was 142. For the same compound, the EC50 [7] was > 17000 nM, the selectivity ratio [8] was 2430 and the EC50 [9] was > 17000 nM. For the same compound, the EC50 [10] was 120 nM, the selectivity ratio [11] was < 1 and the EC50 [12] was 320 nM. The selectivity ratio [13] was 2, the inhibition [14] was “inactive” and the selectivity ratio [15] was 14. The EC50 [16] was 110 nM, the “Ratio EC50” value [17] was >16 and the selectivity ratio [18] was 155. The selectivity ratio [19] was 12, the EC50 [20] was > 17000 nM and the EC50 [21] was 30 nM. For the same compound, the selectivity ratio [22] was < 1, the selectivity ratio [23] was 633 and the EC50 [24] was 210 nM. The EC50 [25] was 7000 nM and the EC50 [26] was 120 nM.
